Laboratory results taken from ChEMBL document CHEMBL1157465, “Design, synthesis, and biological evaluation of novel 3-aryl-4-(1H-indole-3yl)-1,5-dihydro-2H-pyrrole-2-ones as vascular endothelial growth factor receptor (VEGF-R) inhibitors” (J Med Chem, 2008).

What was measured:
[1] = target: Vascular endothelial growth factor receptor 3 (Homo sapiens, UniProt P35916); assay: Inhibition of human recombinant VEGFR3
How it was run: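 Recombinant human tyrosine kinases (EPHB4, TIE2, VEGF-R2, VEGF-R3), expressed in Sf9 insect cells as GST- or His-fusions, with poly(Glu,Tyr) 4:1 as substrate. Conditions: 1 µM [γ-33P]ATP, pH 7.5 HEPES buffer with Mg/Mn, DTT and vanadate, 30 °C for 80 min, 1% DMSO. Ten concentrations were tested and IC50 came from scintillation counting of incorporated 33P.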

[2] = target: T1, Receptor-type tyrosine-protein kinase FLT3 (Homo sapiens, UniProt P36888); assay: Inhibition of human recombinant FLT3
T1 sequence (P36888 whole entry): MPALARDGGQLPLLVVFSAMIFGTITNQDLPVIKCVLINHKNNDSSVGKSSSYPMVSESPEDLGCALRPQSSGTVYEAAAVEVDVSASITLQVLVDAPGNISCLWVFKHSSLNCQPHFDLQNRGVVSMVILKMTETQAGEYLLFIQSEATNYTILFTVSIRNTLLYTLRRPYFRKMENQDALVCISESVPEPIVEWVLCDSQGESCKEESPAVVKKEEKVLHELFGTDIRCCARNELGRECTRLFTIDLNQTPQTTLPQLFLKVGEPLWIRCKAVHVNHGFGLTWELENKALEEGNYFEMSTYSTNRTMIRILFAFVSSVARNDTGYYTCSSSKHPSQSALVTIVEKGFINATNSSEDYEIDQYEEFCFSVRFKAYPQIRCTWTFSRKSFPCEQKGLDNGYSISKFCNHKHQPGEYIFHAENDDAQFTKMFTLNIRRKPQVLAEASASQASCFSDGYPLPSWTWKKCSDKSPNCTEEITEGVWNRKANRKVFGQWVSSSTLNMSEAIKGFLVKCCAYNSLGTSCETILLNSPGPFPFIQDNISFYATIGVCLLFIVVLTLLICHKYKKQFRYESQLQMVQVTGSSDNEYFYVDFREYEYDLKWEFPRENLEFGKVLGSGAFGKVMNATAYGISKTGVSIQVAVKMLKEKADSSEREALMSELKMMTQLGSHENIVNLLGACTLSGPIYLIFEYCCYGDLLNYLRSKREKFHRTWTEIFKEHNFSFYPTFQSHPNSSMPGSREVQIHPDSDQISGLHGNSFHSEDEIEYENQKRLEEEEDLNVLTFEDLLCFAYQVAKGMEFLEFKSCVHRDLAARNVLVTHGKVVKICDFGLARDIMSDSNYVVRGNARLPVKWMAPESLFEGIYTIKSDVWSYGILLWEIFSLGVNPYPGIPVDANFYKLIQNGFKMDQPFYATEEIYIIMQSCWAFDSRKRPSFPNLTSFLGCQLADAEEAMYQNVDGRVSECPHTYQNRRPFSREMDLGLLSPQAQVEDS
How it was run: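 Human kinases expressed in Sf9 cells via baculovirus as GST or His fusions and affinity purified. 33PanQinase assay in 60 mM HEPES-NaOH pH 7.5, 3 mM MgCl2, 3 mM MnCl2, 3 µM orthovanadate, 1.2 mM DTT, 1 µM [γ-33P]ATP, 1% DMSO; 30 °C, 80 min. Substrates: poly(Glu,Tyr) 4:1 for ERBB2, IGF1-R and SRC; poly(Ala,Glu,Lys,Tyr) 6:2:5:1 for FLT3. IC50 from 10 concentrations by scintillation counting.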

[3] = target: T2, Serine/threonine-protein kinase PLK4 (Homo sapiens, UniProt O00444); assay: Inhibition of human recombinant SAK
T2 sequence (O00444 whole entry): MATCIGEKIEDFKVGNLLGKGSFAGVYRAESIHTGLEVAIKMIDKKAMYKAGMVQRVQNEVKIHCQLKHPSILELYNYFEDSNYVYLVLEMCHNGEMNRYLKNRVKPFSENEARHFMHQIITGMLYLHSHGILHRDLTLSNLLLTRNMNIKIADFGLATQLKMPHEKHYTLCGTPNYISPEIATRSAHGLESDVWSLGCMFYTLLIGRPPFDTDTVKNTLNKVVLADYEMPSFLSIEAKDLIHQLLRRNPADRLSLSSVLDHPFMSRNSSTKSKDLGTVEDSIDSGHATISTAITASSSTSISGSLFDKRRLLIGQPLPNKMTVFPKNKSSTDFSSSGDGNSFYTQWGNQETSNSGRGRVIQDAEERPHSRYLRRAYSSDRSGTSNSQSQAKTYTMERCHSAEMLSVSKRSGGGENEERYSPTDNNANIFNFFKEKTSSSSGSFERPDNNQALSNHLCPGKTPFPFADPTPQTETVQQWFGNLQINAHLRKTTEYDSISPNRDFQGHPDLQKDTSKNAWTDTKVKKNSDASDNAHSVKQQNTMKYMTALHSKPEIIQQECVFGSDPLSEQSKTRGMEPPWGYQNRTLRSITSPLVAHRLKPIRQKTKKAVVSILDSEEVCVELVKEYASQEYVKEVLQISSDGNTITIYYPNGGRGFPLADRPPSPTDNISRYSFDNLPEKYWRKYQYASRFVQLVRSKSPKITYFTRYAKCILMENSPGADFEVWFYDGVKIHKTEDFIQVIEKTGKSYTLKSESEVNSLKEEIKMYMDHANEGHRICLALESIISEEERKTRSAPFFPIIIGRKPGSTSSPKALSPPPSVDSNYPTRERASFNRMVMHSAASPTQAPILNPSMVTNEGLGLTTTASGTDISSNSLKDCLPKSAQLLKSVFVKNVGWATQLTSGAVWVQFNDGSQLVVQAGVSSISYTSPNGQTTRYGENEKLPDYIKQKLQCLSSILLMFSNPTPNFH
How it was run: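 Human kinase expressed from cDNA in Sf9 cells (baculovirus) as GST- or His-tagged protein, affinity-purified. 10 compound concentrations, 1% DMSO final, 30 °C for 80 min. Stopped with H₃PO₄, 33P incorporation counted, IC50 derived.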

Aurora kinase A = target: T3, Aurora kinase A (Homo sapiens, UniProt O14965); assay: Inhibition of human recombinant Aurora A
T3 sequence (O14965 whole entry): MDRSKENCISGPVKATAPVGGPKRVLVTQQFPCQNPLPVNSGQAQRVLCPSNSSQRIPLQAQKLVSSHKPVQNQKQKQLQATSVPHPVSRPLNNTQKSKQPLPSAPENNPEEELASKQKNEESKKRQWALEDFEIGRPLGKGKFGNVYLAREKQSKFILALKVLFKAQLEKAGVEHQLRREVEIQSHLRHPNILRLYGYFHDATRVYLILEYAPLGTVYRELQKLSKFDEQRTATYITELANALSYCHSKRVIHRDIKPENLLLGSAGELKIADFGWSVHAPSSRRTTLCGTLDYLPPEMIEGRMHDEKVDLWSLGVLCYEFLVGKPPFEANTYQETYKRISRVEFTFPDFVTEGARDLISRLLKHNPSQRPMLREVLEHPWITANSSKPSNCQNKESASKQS
How it was run: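 Aurora-A or Aurora-B, human cDNA expressed in Sf9 cells as tagged recombinant protein, phosphorylating Tetra(LRRWSLG). Reactions used 60 mM HEPES pH 7.5, Mg2+/Mn2+ (3 mM each), 1.2 mM DTT, vanadate and 1 µM [γ-33P]ATP, ran 80 min at 30 °C and were stopped with 2% H3PO4.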

Sequence of Vascular endothelial growth factor receptor 3 (P35916 whole entry, the tested form may be a part): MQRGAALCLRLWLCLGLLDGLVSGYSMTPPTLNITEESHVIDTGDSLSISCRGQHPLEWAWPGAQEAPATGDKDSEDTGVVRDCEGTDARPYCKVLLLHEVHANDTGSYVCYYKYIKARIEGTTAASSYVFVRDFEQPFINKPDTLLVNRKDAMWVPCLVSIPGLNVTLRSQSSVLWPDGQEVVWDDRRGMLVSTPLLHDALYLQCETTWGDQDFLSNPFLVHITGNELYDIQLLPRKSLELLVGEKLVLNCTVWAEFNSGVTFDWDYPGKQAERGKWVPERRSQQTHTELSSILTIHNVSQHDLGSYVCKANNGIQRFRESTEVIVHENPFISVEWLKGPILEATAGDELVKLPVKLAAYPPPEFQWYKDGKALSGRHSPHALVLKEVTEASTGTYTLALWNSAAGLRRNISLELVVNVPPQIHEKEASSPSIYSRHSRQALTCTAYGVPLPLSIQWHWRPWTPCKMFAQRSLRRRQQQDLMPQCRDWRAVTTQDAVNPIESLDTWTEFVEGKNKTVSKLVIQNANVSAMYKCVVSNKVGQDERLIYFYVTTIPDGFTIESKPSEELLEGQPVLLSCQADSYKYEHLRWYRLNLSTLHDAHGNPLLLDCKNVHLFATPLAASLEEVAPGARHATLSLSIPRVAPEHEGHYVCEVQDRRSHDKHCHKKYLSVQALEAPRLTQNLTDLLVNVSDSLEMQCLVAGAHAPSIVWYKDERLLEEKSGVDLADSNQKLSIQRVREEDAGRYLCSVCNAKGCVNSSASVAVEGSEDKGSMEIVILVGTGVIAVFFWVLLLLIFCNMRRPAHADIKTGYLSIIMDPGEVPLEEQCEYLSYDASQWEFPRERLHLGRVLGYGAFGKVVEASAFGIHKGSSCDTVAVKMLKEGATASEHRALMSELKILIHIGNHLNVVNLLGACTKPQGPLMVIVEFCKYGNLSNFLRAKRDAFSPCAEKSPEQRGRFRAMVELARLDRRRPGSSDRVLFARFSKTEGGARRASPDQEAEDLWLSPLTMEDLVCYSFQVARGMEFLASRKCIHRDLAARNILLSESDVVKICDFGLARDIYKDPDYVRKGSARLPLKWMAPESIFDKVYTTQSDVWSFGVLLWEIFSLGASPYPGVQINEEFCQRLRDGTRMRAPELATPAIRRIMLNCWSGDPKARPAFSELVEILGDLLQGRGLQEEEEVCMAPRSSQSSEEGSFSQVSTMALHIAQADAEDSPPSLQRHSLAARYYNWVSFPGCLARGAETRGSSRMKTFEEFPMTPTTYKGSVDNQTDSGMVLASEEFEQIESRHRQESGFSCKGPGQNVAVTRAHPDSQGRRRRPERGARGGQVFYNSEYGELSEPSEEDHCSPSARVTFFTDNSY

Row | Structure (SMILES) | IC50 [1] [µM] | IC50 [2] [µM] | IC50 [3] [µM] | IC50 (Aurora kinase A) [µM]
1 | COc1ccc(C2=C(c3c[nH]c4ccccc34)C(=O)NC2)cc1 | 8.7 | 9.9 | 12 | 16
2 | COc1cc(C2=C(c3cn(C)c4ccccc34)C(=O)NC2)cc(OC)c1OC | 11 | 5 | 9.2 | 3.2
3 | COc1cc(C2=C(c3cn(COC(C)(C)C)c4ccccc34)CNC2=O)cc(OC)c1OC | 4.8 | 20 | 28 | 30

The remaining lines, values ahead:

Row | IC50 [1] [µM] | IC50 [2] [µM] | IC50 [3] [µM] | IC50 (Aurora kinase A) [µM] | Structure (SMILES)
4 | 9.4 | 2.2 | 7.7 | 3.2 | COc1cc(C2=C(c3c[nH]c4ccccc34)C(=O)NC2)cc(OC)c1OC
5 | 2.5 | 3 | 16 | 47 | COc1cc(C2=C(c3cn(CC(O)CO)c4ccccc34)CNC2=O)cc(OC)c1OC (centres undefined)
6 | 0.037 | 6.1 | 10 | 16 | COc1cc(C2=C(c3c[nH]c4ccccc34)CNC2=O)cc(OC)c1OC
